A selection: hits, their analogues and other compounds. The true share with any hit is near 3%.
TRPC4 agonist = activators of mouse TRPC4 channel; HEK293 TRPC4beta/mu-opioid, Fluo4 calcium fluorescence; active compounds read high; AID 2237; Q9QUQ5; B-score at 10 µM; hit rate 0.49% among 310,000;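 active means B-score above 5 SD of library B-scores, and initial fluorescence ratio not above library mean plus 5 SD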;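 further: positive B-score marks a calcium rise read as TRPC4 activation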
Target sequence (Q9QUQ5 whole entry, looked up): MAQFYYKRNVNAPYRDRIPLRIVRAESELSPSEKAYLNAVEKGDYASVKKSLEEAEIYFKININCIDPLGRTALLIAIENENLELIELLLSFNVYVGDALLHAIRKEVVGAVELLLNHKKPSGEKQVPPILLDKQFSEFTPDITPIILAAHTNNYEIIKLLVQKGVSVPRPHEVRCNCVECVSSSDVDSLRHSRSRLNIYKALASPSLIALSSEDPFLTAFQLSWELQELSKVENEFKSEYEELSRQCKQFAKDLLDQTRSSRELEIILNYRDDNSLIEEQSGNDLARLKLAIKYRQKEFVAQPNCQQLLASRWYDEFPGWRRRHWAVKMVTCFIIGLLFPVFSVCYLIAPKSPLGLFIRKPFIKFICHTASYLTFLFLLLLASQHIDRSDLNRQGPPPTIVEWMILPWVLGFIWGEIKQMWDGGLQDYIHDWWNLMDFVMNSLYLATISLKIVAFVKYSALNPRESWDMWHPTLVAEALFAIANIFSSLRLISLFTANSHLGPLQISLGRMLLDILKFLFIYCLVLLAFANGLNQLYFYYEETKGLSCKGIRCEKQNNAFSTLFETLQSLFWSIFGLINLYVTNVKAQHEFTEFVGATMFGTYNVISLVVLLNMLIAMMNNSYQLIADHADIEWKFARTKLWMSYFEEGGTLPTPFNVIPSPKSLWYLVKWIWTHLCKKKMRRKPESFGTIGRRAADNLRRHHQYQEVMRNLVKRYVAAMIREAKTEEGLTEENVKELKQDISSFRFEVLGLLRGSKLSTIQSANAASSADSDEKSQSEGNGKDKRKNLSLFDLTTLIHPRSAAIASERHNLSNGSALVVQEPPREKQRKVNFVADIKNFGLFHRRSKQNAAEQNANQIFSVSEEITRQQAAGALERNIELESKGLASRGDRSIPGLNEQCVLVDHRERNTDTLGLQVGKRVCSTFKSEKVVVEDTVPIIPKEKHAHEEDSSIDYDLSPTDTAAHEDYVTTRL
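Material: TRPC4beta and mu-opioid receptor HEK293 stable cells | Incubation: 45 min room-temperature Fluo4 loading, 110 s read | Detection: Kinetic Fluo4 calcium fluorescence | Measure: Integrated baseline-normalised fluorescence ratio, converted to per-well B score | Benchmarks: Low control buffer alone, high control maximal DAMGO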
TRPC4 block = inhibitors of mouse TRPC4 channel; B-score at 10 µM; hit rate 0.39% among 300,000; HEK293 TRPC4beta/mu-opioid, DAMGO-evoked Fluo4 calcium flux; active compounds read low; AID 2247;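 active means B-score over 3 SD under the library average, no early fluorescence shift, positive overall ratio signal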
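Assay system – HEK293 line stably carrying TRPC4beta and mu-opioid receptor · Doses – single dose · Detection – Fluo4 calcium-dye fluorescence, kinetic read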
Kir21 block = blocks the mouse Kir2.1 inward-rectifier potassium channel; HEK293-Kir2.1, FluxOR thallium flux fluorescence; active compounds read low; B-score at 10 µM; AID 1672; hit rate 0.85% among 310,000; P35561;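 active means fluorescence ratio B-score at or below minus 3 SD of library scores, with starting-brightness B-score within 2 SD, cut at about -4.2 in these data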;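 further: channel flux triggered by added potassium and thallium sulfate stimulus; B-score of peak minus minimum fluorescence over baseline after thallium stimulus; more negative B-score means stronger Kir2.1 block with less thallium influx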
TRPC6 activator = activators of mouse TRPC6 channel; Q61143; HEK293-TRPC6 membrane potential dye fluorescence; active compounds read high; B-score at 10 µM; hit rate 0.13% among 310,000; AID 2550;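 active means B-score of the integrated fluorescence ratio above library mean plus 3 SD, and starting fluorescence ratio within library mean plus 5 SD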;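 further: higher score means more depolarization so channel activation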
TRPC6 inhibitor = inhibitors of mouse TRPC6 channel; HEK293-TRPC6, membrane potential dye, ACh-evoked depolarization; active compounds read low; B-score at 10 µM; hit rate 1.1% among 310,000; AID 2553;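 active means B-score under library mean minus 3 SD, initial fluorescence not abnormally high, positive integrated signal ratio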;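 further: B-score derived from integrated fluorescence ratio over the kinetic read; more negative B-score means stronger inhibition of depolarization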
TRPC4 PAM = allosterically enhances the mouse TRPC4 cation channel | B-score at 10 µM | Q9QUQ5 | hit rate 0.42% among 310,000 | HEK293 TRPC4beta/mu-opioid, DAMGO EC20, Fluo-4 Ca2+ flux; active compounds read high | AID 2227;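 active means B-score of calcium response area above 5 SD of library B-scores, with initial fluorescence ratio within 5 SD of library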;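 further: B-score of integrated fluorescence ratio over time as area under calcium response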
TRPC4 sel inh 2 = second selectivity test of TRPC6 inhibitors: effect on mouse TRPC4 | shares compounds with TRPC6 inhibitor | HEK293 TRPC4/MOR, membrane potential dye fluorescence; channel activated by saturating DAMGO dose | inhibition, % at 10 µM | hit rate 42% among 920 | AID 2776;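 active means compounds whose fluorescence signal differed from control wells by over 3 SD, either direction, in both duplicate plates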
TRPC4 spec = mouse TRPC4 off-target activity of TRPC6 inhibitors | AID 2777 | HEK293 TRPC4/mu-opioid, membrane potential fluorescence | hit rate 61% among 920 | shares compounds with TRPC6 inhibitor | activity change, negative = inhibition, % at 10 µM;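 active means rise or fall in signal beyond 3 SD of buffer-only wells in both replicate plates, either sign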;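 further: integrated kinetic ratio of fluorescence range over baseline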
HEK293 MPD ctr 2-1 = second counter-screen for TRPC6 inhibitors: parental HEK293 cells; AID 2779; parental HEK293 membrane potential dye fluorescence; maximal acetylcholine challenge after compound addition; hit rate 31% among 920; shares compounds with TRPC6 inhibitor; signal change vs control, % at 10 µM;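 active means membrane potential signal moving either way by over 3 SD of the maximum-effect control, in both duplicate plates, meaning non-specific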
HEK293 MPD ctr-1 = checks TRPC6 inhibitor effects in parental HEK293 cells | shares compounds with TRPC6 inhibitor | parental HEK293 membrane potential dye fluorescence | membrane potential signal change, % at 10 µM | hit rate 60% among 920;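 active means membrane potential signal shifting up or down by more than 3 SD of buffer-only wells, on both duplicate plates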
HEK293 MPD ctr-2 = counter-screen for TRPC6 modulators: effect in parental HEK293 cells. shares compounds with TRPC6 inhibitor. membrane potential dye fluorescence. membrane potential signal change, % at 10 µM. hit rate 51% among 2,400;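 active means membrane potential signal moves up or down beyond 5 SD from buffer-only wells, on both duplicate plates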
HEK293 MPD ctr 2-2 = second check of TRPC6 modulator effects in parental HEK293 cells; shares compounds with TRPC6 inhibitor; membrane potential dye fluorescence; after compound, maximal acetylcholine stimulation; inhibition, % at 10 µM; hit rate 14% among 2,400; AID 488926;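 active means membrane potential signal drops by more than 5 SD from the mean control signal, in both duplicate plates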;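 further: plate controls were acetylcholine ECmax control wells for no effect and buffer only wells for full effect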
TRPC4/MOR mod = mouse TRPC4 off-target activity of TRPC6 modulators | shares compounds with TRPC6 inhibitor | HEK293 TRPC4/mu-opioid, membrane potential fluorescence | percent change from control (negative = decrease, positive = increase), % at 10 µM | hit rate 69% among 2,400;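 active means membrane potential signal moved up or down beyond 5 SD of buffer control wells, in both duplicate plates, actives on both sides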;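 further: plate controls were assay buffer wells for no effect and DAMGO maximal-effect wells for full effect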
TRPC4/MOR inh 2 = second selectivity test of TRPC6 modulators against mouse TRPC4. shares compounds with TRPC6 inhibitor. HEK293 TRPC4/mu-opioid, membrane potential dye fluorescence; stimulated with maximal-effect DAMGO. inhibition, % at 10 µM. hit rate 55% among 2,400;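 active means drop in membrane potential signal beyond 5 SD of the control wells in both duplicate plates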;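 further: TRPC4 counter screen for TRPC6 hits run under conditions tuned for TRPC6 not TRPC4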
TRPC6 block conf = confirmation of mouse TRPC6 inhibitors; shares compounds with TRPC6 inhibitor; HEK293-TRPC6, membrane potential dye, ACh-evoked depolarization; inhibition, % at 10 µM; hit rate 43% among 3,300;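 active means fluorescence ratio falls more than 5 SD below the full-stimulation control mean, in both duplicate runs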;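 further: integrated fluorescence ratio of peak minus minimum over baseline after agonist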
TRPC6 act conf = mouse TRPC6 activator confirmation; shares compounds with TRPC6 inhibitor; HEK293-TRPC6 membrane potential dye fluorescence, FDSS; activation, % at 10 µM; hit rate 11% among 2,800;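 active means ratio signal rise beyond 5 SD above unstimulated control wells' mean, seen in both duplicate runs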;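 further: plate controls were buffer EC0 wells for no effect and acetylcholine ECmax response for full effect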
Starred values were filed as active, the others as inactive; i = inactive; nt = not tested or not shown; + = active, no number; ! = repeats disagree.

SMILES	TRPC4 agonist	TRPC4 block	Kir21 block	TRPC6 activator	TRPC6 inhibitor	TRPC4 PAM	HEK293 MPD ctr-2	HEK293 MPD ctr 2-2	TRPC4/MOR mod	TRPC4/MOR inh 2	TRPC6 block conf	TRPC6 act conf	others
Cc1ccn2c(Nc3ccccc3C)c(-c3ccccn3)nc2c1	i	i	0.04	i	-5.7*	i	-129.5%*	i	-27.0%*	81.0%*	i	i
CC(C)Cn1c(C23CC4CC(CC(C4)C2)C3)n[nH]c1=S	i	i	-0.91	i	i	i	nt	nt	nt	nt	nt	nt
CCOc1cc(S(=O)(=O)N2CCCCCC2)ccc1F	i	i	0.64	i	-6.72*	i	nt	nt	nt	nt	i	i	TRPC4 sel inh 2=i;TRPC4 spec=i;HEK293 MPD ctr 2-1=i;HEK293 MPD ctr-1=i
Cc1csc(Nc2nc(N)c(C(=O)Nc3cc(Cl)ccc3F)o2)n1	i	i	-0.03	i	i	i	nt	nt	nt	nt	nt	nt
COc1ccc(-c2nc3n(c2C)CCC3)cc1	i	i	-0.09	i	-5.78*	i	-266.5%*	i	-35.5%*	43.5%*	i	i
CSCCC(NC(=O)c1ccccc1Cl)C(=O)N(C)Cc1cccs1 (stereo not drawn)	i	i	0.02	i	i	i	nt	nt	nt	nt	nt	nt
CC1=C(C(=O)Nc2cc(C(=O)N(C)Cc3ccccc3)ccc2C)SCCO1	i	i	1.02	i	i	i	nt	nt	nt	nt	nt	nt
COc1cccc(SCc2noc(C(=O)NCCN(C)C)c2C(=O)NCCN(C)C)c1	i	i	0.03	i	i	i	nt	nt	nt	nt	nt	nt
Cc1ccc(S(=O)(=O)/C(C#N)=C/c2c(N3CCOCC3)nc3c(C)cccn3c2=O)cc1	i	i	0.79	i	-5.86*	i	i	i	-10.5%*	i	i	i
Cc1cccc(N(Cc2ccccc2)C(=O)c2cc(S(=O)(=O)N3CCOCC3)ccc2Cl)c1	i	i	-1.45	i	i	i	nt	nt	nt	nt	nt	nt
Oc1ccccc1Nc1nc(NCc2ccccc2)c2ccccc2n1	i	i	-0.98	i	i	i	nt	nt	nt	nt	nt	nt
CCOCCCNC(=S)N1C2CCC1CC(NC(=O)Nc1ccc(C(=O)OCC)cc1)C2 (stereo not drawn)	i	i	1.16	i	-7.17*	i	i	i	i	i	66.5%*	nt
CCOc1ccc(NC(=O)CSc2nnc(CNC(=O)c3ccco3)o2)cc1	i	i	2.29	i	i	i	nt	nt	nt	nt	nt	nt
COC(=O)c1ccc(/C=N/OCC(=O)NC2CCCCCCC2)cc1	i	i	1.89	i	-9.09*	i	nt	nt	nt	nt	i	nt	TRPC4 sel inh 2=i;TRPC4 spec=3.9%*;HEK293 MPD ctr 2-1=i;HEK293 MPD ctr-1=3.9%*
CC(C)(C)OC(=O)NC(CNCc1ccccc1)Cc1ccccc1 (stereo not drawn)	i	i	-1.04	i	-5.33*	i	136.0%*	i	24.5%*	34.0%*	i	nt
Cc1cc(C)c(OCCOCCN2CCN(C)CC2)c(Cl)c1	i	i	0.82	i	i	i	nt	nt	nt	nt	nt	nt
CC1=CC(C)(C)N(C(=O)CNC2CCCC2)c2cc(C)ccc21	i	i	-0.82	i	-6.4*	i	125.0%*	i	31.0%*	45.0%*	54.5%*	nt
O=C(N/N=C/c1sc2ccccc2c1O)c1cccc2ccccc12	45*	i	-0.94	22.4*	i	i	834.0%*	+	121.0%*	42.0%*	nt	251.0%*
CCc1ccccc1NC(=O)CC1SCCNC1=O (stereo not drawn)	i	i	-0.04	i	i	i	nt	nt	nt	nt	nt	nt
COc1ccc(S(=O)(=O)N2CCCCCC2)cc1NC(=O)Cc1ccccc1F	i	i	0.01	16.3*	-8.92*	i	i	i	i	i	i	i
O=c1[nH]c(CN2CCN(C/C=C/c3ccccc3)CC2)nc2cc(Cl)ccc12	i	i	-0.53	i	-5.3*	i	i	i	8.5%*	44.0%*	i	i
O=C(Oc1ccc(F)c(F)c1)c1ccc2c(=O)n3c(nc2c1)CCC3	i	i	-0.35	i	-5.11*	i	i	i	i	i	i	i
Cc1ccc(Nc2c(-c3ccc(N4CCOCC4)cc3)nc3ncccn23)c(C)c1	i	i	0.71	i	-6.07*	i	-143.0%*	61.5%*	-29.0%*	95.5%*	83.5%*	i
COc1ccc(-c2cn(-c3ccc(SC(F)F)cc3)c3[n+]2CCC3)cc1OC	i	i	1.26	i	-6.27*	i	-137.0%*	127.5%*	-20.0%*	38.5%*	64.5%*	i
Cc1ccc2nc3c(cc(C(=O)NCc4ccco4)c(=N)n3Cc3ccco3)c(=O)n2c1	i	i	-1.12	i	i	i	nt	nt	nt	nt	nt	nt
COc1ccc(CN2CCN(C(C)C)C(CCO)C2)cc1Cn1cncn1 (stereo not drawn)	i	i	0.03	i	i	i	nt	nt	nt	nt	nt	nt
